Source: ChEMBL document CHEMBL4414574, “Structure-Based Discovery and Development of a Series of Potent and Selective Bromodomain and Extra-Terminal Protein Inhibitors” (J Med Chem, 2019)
The source made the active and inactive calls. The calls are words filed in the database; no cut-off is given here.

Tests used:
HT-29 = test: Antiproliferative activity against human HT-29 cells after 72 hrs by CCK8 or SRB assay; assay type: functional, cell-based
[1] = biological target: Bromodomain-containing protein 2 (Homo sapiens) (UniProt P25440); test: Binding affinity to human partial length BRD2 bromodomain 1 isoform 1 (K71 to N194 residues) expressed in Escherichia coli BL21 cells assessed as residual binding level at 1 uM measured after 1 hr by quantitative PCR based BROMOscan assay relative to control
Procedure, shortened: (§1)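 A BROMOScan competition-binding panel of 32 bromodomains was run at a single 1 μM compound concentration. Results are primary-screen 'Percent Control', where lower values indicate stronger binding.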

[2] = biological target: Chromatin remodeling regulator CECR2 (Homo sapiens) (UniProt Q9BXF3); test: Binding affinity to human partial length CECR2 (P423 to D543 residues) expressed in Escherichia coli BL21 cells assessed as residual binding level at 1 uM measured after 1 hr by quantitative PCR based BROMOscan assay relative to control; procedure, shortened: as §1
Chromatin remodeling regulator CECR2 (Homo sapiens), sequence (Q9BXF3 whole entry, looked up, the tested form may be a part): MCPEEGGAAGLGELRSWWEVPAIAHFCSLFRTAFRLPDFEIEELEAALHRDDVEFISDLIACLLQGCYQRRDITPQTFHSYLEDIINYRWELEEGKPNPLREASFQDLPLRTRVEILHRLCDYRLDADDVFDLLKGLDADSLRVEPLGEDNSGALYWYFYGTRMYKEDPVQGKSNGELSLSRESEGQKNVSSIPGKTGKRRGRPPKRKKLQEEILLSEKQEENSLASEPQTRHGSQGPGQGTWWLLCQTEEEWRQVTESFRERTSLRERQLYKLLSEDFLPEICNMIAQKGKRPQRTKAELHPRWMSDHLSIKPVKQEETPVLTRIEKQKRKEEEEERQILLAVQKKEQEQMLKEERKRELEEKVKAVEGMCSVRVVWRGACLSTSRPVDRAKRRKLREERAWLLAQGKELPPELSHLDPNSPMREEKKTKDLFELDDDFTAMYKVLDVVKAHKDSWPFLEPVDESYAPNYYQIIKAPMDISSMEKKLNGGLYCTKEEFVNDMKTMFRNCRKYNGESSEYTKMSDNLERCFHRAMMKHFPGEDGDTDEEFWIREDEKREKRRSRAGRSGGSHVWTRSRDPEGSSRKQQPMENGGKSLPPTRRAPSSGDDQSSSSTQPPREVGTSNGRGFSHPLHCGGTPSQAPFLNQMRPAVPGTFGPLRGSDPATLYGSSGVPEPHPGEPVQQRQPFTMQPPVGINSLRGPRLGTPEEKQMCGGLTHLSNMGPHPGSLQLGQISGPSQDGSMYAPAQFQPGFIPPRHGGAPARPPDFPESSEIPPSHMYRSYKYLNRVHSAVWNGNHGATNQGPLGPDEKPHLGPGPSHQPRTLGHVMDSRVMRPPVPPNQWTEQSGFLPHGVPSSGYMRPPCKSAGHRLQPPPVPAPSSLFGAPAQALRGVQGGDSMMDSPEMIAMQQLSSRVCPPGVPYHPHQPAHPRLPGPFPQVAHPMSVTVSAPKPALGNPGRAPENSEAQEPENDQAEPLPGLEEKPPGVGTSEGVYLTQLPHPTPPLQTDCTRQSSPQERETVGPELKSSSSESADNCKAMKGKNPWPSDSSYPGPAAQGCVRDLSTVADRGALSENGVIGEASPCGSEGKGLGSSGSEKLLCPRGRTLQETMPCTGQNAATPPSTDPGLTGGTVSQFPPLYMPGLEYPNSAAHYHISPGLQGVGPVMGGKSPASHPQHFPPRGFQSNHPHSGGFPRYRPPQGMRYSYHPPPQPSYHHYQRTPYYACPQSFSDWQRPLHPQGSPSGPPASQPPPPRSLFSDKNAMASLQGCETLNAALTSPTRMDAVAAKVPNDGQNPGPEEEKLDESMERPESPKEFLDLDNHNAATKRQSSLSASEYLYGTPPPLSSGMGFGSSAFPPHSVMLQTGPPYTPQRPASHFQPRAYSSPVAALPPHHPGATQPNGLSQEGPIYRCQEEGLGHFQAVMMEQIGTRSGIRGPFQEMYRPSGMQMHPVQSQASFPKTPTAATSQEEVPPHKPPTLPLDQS

[3] = Half life in rat brain at 50 mg/kg, po; assay type: ADME, organism-based
[4] = biological target: Voltage-gated inwardly rectifying potassium channel KCNH2 (Homo sapiens, UniProt Q12809); test: Inhibition of human ERG at 40 uM by automatic patch clamp method
Voltage-gated inwardly rectifying potassium channel KCNH2, sequence (Q12809 whole entry): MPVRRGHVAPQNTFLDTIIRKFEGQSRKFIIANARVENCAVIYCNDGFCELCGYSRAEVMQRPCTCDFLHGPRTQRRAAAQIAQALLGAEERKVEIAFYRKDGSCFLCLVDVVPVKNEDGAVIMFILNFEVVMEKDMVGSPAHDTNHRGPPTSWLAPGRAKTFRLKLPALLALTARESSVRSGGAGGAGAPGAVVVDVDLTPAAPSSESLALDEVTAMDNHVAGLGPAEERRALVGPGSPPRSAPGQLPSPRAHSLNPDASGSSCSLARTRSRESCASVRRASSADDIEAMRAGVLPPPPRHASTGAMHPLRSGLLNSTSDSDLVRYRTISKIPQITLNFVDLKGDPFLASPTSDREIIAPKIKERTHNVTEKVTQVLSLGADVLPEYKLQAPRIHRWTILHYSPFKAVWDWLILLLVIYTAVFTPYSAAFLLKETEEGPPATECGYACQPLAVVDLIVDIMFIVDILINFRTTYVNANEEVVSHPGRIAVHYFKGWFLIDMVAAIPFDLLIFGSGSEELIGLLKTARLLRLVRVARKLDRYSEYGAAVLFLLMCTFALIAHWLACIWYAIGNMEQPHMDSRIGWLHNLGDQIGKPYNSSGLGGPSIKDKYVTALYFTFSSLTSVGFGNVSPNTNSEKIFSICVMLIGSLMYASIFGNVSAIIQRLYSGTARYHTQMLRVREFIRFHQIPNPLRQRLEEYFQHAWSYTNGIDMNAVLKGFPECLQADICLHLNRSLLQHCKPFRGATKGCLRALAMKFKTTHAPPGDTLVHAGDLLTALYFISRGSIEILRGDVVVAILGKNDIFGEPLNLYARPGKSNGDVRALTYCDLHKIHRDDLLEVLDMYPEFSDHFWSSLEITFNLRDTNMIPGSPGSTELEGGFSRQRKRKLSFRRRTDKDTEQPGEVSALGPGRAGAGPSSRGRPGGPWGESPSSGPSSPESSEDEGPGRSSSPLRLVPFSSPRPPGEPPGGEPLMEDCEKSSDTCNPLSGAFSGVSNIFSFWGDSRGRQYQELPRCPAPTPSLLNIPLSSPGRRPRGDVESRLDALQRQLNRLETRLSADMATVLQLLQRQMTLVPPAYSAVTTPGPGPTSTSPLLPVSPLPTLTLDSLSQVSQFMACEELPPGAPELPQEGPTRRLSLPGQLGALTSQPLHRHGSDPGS

[5] = biological target: Insulin-like growth factor 1 receptor (Homo sapiens) (UniProt P08069); test: Inhibition of IGF1R (unknown origin) at 10 uM using poly (Glu, Tyr) 4:1 as substrate after 60 mins by ELISA
[6] = biological target: Bromodomain-containing protein 7 (Homo sapiens) (UniProt Q9NPI1); test: Binding affinity to human partial length BRD7 (L125 to R254 residues) expressed in […] assessed as residual binding level at 1 uM measured after 1 hr by quantitative PCR based BROMOscan assay relative to control; procedure, shortened: as §1
[7] = biological target: Histone acetyltransferase KAT2A (Homo sapiens) (UniProt Q92830); test: Binding affinity to human partial length GCN5L2 (E726 to K837 residues) expressed in Escherichia coli BL21 cells assessed as residual binding level at 1 uM measured after 1 hr by quantitative PCR based BROMOscan assay relative to control; procedure, shortened: as §1
Histone acetyltransferase KAT2A (Homo sapiens), sequence (Q92830 2-837 limits assumed): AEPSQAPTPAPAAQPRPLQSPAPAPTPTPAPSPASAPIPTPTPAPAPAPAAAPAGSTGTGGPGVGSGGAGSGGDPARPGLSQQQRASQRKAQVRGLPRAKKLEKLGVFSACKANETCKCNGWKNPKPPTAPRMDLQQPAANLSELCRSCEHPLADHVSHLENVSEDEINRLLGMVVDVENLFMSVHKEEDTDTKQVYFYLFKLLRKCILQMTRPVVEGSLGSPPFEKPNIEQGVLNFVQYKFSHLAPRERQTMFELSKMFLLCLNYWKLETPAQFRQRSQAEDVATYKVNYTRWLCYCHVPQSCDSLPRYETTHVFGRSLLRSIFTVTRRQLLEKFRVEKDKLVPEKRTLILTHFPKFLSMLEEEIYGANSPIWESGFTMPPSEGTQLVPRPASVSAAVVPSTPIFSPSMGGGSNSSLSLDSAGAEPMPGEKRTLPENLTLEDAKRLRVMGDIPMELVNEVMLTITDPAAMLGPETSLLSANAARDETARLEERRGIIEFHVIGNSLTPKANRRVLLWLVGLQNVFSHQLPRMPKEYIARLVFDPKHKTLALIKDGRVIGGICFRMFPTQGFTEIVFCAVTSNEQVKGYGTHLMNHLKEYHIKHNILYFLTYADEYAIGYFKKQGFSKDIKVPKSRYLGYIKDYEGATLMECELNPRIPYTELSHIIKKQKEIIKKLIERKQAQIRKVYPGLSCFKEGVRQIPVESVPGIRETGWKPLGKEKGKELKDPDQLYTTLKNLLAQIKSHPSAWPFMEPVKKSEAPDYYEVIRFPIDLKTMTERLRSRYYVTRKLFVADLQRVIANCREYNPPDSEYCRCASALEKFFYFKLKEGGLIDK

MV4-11 [8] = test: Induction of apoptosis in human MV4-11 cells assessed as increase in cleaved caspase-3 level after 24 hrs by Western blot analysis; assay type: functional, cell-based
Procedure, shortened: (§2)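 MV4-11 cells exposed to compound at the indicated doses for 24 h; lysates probed by Western blotting for the target protein, with GAPDH as loading control.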

[9] = biological target: Nucleosome-remodeling factor subunit BPTF (Homo sapiens) (UniProt Q12830); test: Binding affinity to human partial length FALZ (S2791 to H2911 residues) expressed in Escherichia coli BL21 cells assessed as residual binding level at 1 uM measured after 1 hr by quantitative PCR based BROMOscan assay relative to control; procedure, shortened: as §1
[10] = biological target: E3 ubiquitin-protein ligase TRIM33 (Homo sapiens) (UniProt Q9UPN9); test: Binding affinity to human partial length TRIM33 (D882 to A1087 residues) expressed in Escherichia coli BL21 cells assessed as residual binding level at 1 uM measured after 1 hr by quantitative PCR based BROMOscan assay relative to control
Procedure, shortened: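 Bromodomain panel screen (32 bromodomains) run at 1 μM single concentration; primary binding reported as 'Percent Control', lower values meaning stronger interaction.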

CYP3A4 = CYP3A4 (Homo sapiens, UniProt P08684); test: Reversible inhibition of CYP3A4 in human liver microsomes at 10 uM using midazolam or testosterone as substrate preincubated for 5 mins followed by NADPH addition and measured after 20 mins relative to control; assay type: ADME; settings: probe midazolam or testosterone
CYP3A4, sequence (P08684 whole entry): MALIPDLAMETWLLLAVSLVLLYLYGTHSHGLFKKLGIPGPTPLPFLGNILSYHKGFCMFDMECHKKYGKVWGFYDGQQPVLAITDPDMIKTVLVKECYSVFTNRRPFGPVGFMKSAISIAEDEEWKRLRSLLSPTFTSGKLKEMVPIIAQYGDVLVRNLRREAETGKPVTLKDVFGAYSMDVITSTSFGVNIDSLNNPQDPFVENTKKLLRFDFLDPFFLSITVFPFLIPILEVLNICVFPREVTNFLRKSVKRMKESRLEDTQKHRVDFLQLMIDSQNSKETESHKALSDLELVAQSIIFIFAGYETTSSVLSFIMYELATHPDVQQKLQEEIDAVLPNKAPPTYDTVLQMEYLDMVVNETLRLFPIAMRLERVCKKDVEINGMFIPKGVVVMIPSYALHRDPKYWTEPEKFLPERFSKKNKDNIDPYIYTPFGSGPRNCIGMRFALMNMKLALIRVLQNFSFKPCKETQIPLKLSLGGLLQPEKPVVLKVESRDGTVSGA
Procedure, shortened: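 Human liver microsomes 0.2 mg/mL, 100 mM phosphate pH 7.4, 10 μM test compound, probe cocktail (10 μM midazolam, 100 μM testosterone, 10 μM dextromethorphan, 20 μM diclofenac, 100 μM phenacetin, 100 μM mephenytoin); organic solvent <1%; 5 min preincubation at 37 °C, started with NADPH-generating system, 20 min reaction; metabolite formation expressed relative to PBS control.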

[11] = AUC (0 to t) in ICR mouse at 10 mg/kg, po administered via gavage measured after 0.25 to 24 hrs by UPLC/MS analysis; assay type: ADME, organism-based; design: time 0.25-24 hr, dose 10 mg/kg, route oral; settings: in vivo
Procedure, shortened: (§3)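 Male ICR mice were dosed orally in 1% DMSO/0.5% HPMC vehicle. Plasma (and brain, where stated) concentrations gave Tmax, Cmax, T1/2, AUC0-t and AUC0-inf.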

[12] = biological target: Bromodomain-containing protein 1 (Homo sapiens) (UniProt O95696); test: Binding affinity to human partial length BRD1 (E556 to A688 residues) expressed in Escherichia coli BL21 cells assessed as residual binding level at 1 uM measured after 1 hr by quantitative PCR based BROMOscan assay relative to control; procedure, shortened: as §1
Bromodomain-containing protein 1 (Homo sapiens), sequence (O95696 whole entry, the tested form may be a part): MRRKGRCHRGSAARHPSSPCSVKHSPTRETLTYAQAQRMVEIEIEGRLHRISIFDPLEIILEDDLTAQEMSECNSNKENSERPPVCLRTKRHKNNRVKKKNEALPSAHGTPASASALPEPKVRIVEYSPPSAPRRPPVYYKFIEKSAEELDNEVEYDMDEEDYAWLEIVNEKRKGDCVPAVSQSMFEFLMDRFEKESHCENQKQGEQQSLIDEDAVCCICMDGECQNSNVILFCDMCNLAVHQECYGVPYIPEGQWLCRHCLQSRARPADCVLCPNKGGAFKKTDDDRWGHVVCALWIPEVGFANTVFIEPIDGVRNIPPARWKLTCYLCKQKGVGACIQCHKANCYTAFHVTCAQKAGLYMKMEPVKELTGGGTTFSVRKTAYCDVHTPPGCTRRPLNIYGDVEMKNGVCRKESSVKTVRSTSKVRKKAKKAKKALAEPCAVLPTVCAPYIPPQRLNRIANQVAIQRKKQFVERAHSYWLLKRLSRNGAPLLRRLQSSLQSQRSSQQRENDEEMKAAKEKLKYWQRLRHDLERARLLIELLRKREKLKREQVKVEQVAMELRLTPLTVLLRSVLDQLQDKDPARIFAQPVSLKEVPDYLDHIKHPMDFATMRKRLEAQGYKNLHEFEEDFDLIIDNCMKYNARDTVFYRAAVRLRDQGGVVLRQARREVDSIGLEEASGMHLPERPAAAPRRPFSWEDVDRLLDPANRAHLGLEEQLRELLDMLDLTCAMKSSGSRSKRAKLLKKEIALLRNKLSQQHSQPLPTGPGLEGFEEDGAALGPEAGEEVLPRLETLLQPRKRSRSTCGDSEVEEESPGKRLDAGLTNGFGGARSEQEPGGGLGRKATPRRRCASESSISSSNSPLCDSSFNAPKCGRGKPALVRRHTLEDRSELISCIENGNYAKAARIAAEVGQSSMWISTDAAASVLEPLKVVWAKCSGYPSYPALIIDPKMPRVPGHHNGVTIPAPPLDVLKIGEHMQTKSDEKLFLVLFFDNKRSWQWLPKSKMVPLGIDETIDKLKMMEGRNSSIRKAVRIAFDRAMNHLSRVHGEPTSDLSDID

MV4-11 [13] = test: Induction of apoptosis in human MV4-11 cells assessed as decrease in full-length caspase-8 level at 10 to 1000 nM after 24 hrs by Western blot analysis; assay type: functional, cell-based; procedure, shortened: as §2
[14] = Half life in ICR mouse plasma at 100 mg/kg, po administered via gavage measured after 0.25 to 24 hrs by UPLC/MS analysis; assay type: ADME, organism-based
Procedure, shortened: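 Male ICR mice dosed orally in 1% DMSO/0.5% HPMC vehicle; plasma or brain drug levels used to derive Tmax, Cmax, AUC0-t, AUC0-inf and T1/2.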

[15] = Cmax in rat plasma at 10 mg/kg, po; assay type: ADME, organism-based; design: dose 10 mg/kg, route oral
[16] = AUC (0 to t) in ICR mouse plasma at 100 mg/kg, po administered via gavage measured after 0.25 to 24 hrs by UPLC/MS analysis; assay type: ADME, organism-based; design: time upper 24 hr, dose 100 mg/kg, time lower 0.25 hr, route oral; procedure, shortened: as §3
[17] = Clearance in dog liver microsomes; assay type: ADME, Canis lupus familiaris, Microsome; settings: read-out: CLH
MV4-11 [18] = test: Antitumor activity against human MV4-11 cells xenografted in Balb/c nude mouse assessed as tumor growth inhibition at 50 mg/kg, po administered once daily and measured twice a week by caliper method relative to control; assay type: functional; settings: MV4-11, po, read-out: TGI
[19] = biological target: Bromodomain-containing protein 4 (Homo sapiens, UniProt O60885); test: Binding affinity to human partial length BRD4 bromodomain 2 long isoform (K333 to E460 residues) expressed in Escherichia coli BL21 cells assessed as residual binding level at 1 uM measured after 1 hr by quantitative PCR based BROMOscan assay relative to control; procedure, shortened: as §1
[20] = Cmax in dog plasma at 3 mg/kg, po; assay type: ADME, organism-based, Canis lupus familiaris; design: dose 3 mg/kg, route oral
[21] = Ratio of drug level in brain to plasma in rat; assay type: ADME
Procedure, shortened: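 Rats dosed orally at 50 mg/kg in 1% DMSO/0.5% HPMC; drug measured in plasma and brain.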

[22] = Toxicity in Balb/c nude mouse xenografted with human MV4-11 cells assessed as effect on mouse survival at 10 to 50 mg/kg, administered once daily; assay type: organism-based; settings: in vivo
[23] = Tmax in ICR mouse at 10 mg/kg, po administered via gavage measured after 0.25 to 24 hrs by UPLC/MS analysis; assay type: ADME, organism-based; settings: in vivo
Procedure, shortened: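 Male ICR mice dosed orally (3, 10 or 100 mg/kg, per line) in 1% DMSO/0.5% HPMC vehicle; plasma drug levels measured.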

Cc1ccc(-n2nc(C(=O)N3C[C@@H](C)N[C@@H](C)C3)nc2-c2ccc3c(c2)N(C2CCCC2)[C@H](C)C(=O)N3C)cc1
Activity (HT-29): Active
Activity [1]: < 5%
Activity [2]: 70 to 100%
half-life [3]: 9.3 h
inhibition (INH) [4]: Not Active
inhibition [5]: Active
Activity [6]: 70 to 100%
Activity [7]: 70 to 100%
Activity (MV4-11 [8]): Dose-dependent effect
Activity [9]: 70 to 100%
Activity [10]: 70 to 100%
inhibition at 20 min, 10 µM (CYP3A4): 23 to 28%
AUC(0-t) [11]: 7380 ng·h/mL
Activity [12]: 50 to 70%
Activity (MV4-11 [13]): Active
half-life [14]: 4.4 h
Cmax [15]: 182 ng/mL
AUC(0-t) [16]: 80600 ng·h/mL
microsomal CLint [17]: 77 µL/min/mg
inhibition in vivo at 50 mg/kg (MV4-11 [18]): 95.6%
Activity [19]: < 5%
Cmax [20]: 216 ng/mL
BPR [21]: 8.7%
Activity [22]: Non-Toxic
Tmax [23]: 1.1 h
